{
  "source": "ChEMBL document CHEMBL3875205",
  "about": "“Macrocyclic MEK1/2 inhibitor with efficacy in a mouse model of cardiomyopathy caused by lamin A/C gene mutation” (Bioorg Med Chem, 2017)",
  "key": {"Mus musculus [1]": {"tested_on": "Mus musculus", "assay": "Toxicity in LmnaH222P/H222P mouse model of cardiomyopathy assessed as appearance of hemosiderin-laden macrophages in spleen at 3 to 6 mg/kg/day, po administered 6 days per week via gavage starting from 14 weeks of age up to 20 weeks of age by hematoxylin and eosin staining based assay", "type": "organism-based", "conditions": "in vivo", "procedure,_shortened": "(§1)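 Liver, kidney and spleen from male Lmna H222P/H222P mice given vehicle or 3 or 6 mg/kg/day by gavage 6 days/week from 14 to 20 weeks. Tissues were fixed in 4% formaldehyde for 48 h, paraffin-embedded, sectioned at 5 μm and stained with hematoxylin and eosin. Findings were recorded for each individual sample.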"}, "Mus musculus [2]": {"tested_on": "Mus musculus", "assay": "Toxicity in LmnaH222P/H222P mouse model of cardiomyopathy assessed as blood urea nitrogen level at 3 mg/kg/day, po administered 6 days per week via gavage starting from 14 weeks of age up to 20 weeks of age (reference value: 17.98 +/- 0.94 mg/dl)", "type": "organism-based, Heart", "conditions": "in vivo"}, "Mus musculus [3]": {"tested_on": "Mus musculus", "assay": "Toxicity in LmnaH222P/H222P mouse model of cardiomyopathy assessed as total bilirubin content in serum at 6 mg/kg/day, po administered 6 days per week via gavage starting from 14 weeks of age up to 20 weeks of age (reference value: 0.36 +/- 0.02 mg/L)", "type": "organism-based, Heart", "conditions": "in vivo"}, "Mus musculus [4]": {"tested_on": "Mus musculus", "assay": "Toxicity in LmnaH222P/H222P mouse model of cardiomyopathy assessed as serum creatinine level at 3 mg/kg/day, po administered 6 days per week via gavage starting from 14 weeks of age up to 20 weeks of age (reference value: 0.45 +/- 0.01 mg/dl)", "type": "organism-based, Heart", "conditions": "in vivo"}, "Mus musculus [5]": {"tested_on": "Mus musculus", "assay": "Protective activity in LmnaH222P/H222P mouse model of cardiomyopathy assessed as mean survival days at 6 mg/kg, po administered 6 days per week via gavage starting from 10 weeks of age continued up to mouse death (reference value: 202 day)", "type": "functional, Heart"}, "Mus musculus [6]": {"tested_on": "Mus musculus", "assay": "Toxicity in LmnaH222P/H222P mouse model of cardiomyopathy assessed as total bilirubin content in serum at 3 mg/kg/day, po administered 6 days per week via gavage starting from 14 weeks of age up to 20 weeks of age (reference value: 0.36 +/- 0.02 mg/L)", "type": "organism-based, Heart", "conditions": "in vivo"}, "Mus musculus [7]": {"tested_on": "Mus musculus", "assay": "Hepatotoxicity in LmnaH222P/H222P mouse model of cardiomyopathy assessed as inflammation at 3 to 6 mg/kg/day, po administered 6 days per week via gavage starting from 14 weeks of age up to 20 weeks of age by hematoxylin and eosin staining based assay", "type": "toxicity, organism-based", "conditions": "in vivo", "procedure,_shortened": "as §1"}, "Mus musculus [8]": {"tested_on": "Mus musculus", "assay": "Toxicity in LmnaH222P/H222P mouse model of cardiomyopathy assessed as serum alkaline phosphatase activity at 3 mg/kg/day, po administered 6 days per week via gavage starting from 14 weeks of age up to 20 weeks of age (reference value: 91.5 +/- 6.99 U/L)", "type": "organism-based, Heart", "conditions": "in vivo"}, "Mus musculus [9]": {"tested_on": "Mus musculus", "assay": "Toxicity in LmnaH222P/H222P mouse model of cardiomyopathy assessed as serum alanine aminotransferase activity at 6 mg/kg/day, po administered 6 days per week via gavage starting from 14 weeks of age up to 20 weeks of age (reference value: 56 +/- 10.55 U/L)", "type": "organism-based, Heart", "conditions": "in vivo"}, "Mus musculus [10]": {"tested_on": "Mus musculus", "assay": "Hepatotoxicity in LmnaH222P/H222P mouse model of cardiomyopathy assessed as hepatocyte necrosis at 3 to 6 mg/kg/day, po administered 6 days per week via gavage starting from 14 weeks of age up to 20 weeks of age by hematoxylin and eosin staining based assay", "type": "toxicity, organism-based", "conditions": "hepatocytes", "procedure,_shortened": "as §1"}, "Mus musculus [11]": {"tested_on": "Mus musculus", "assay": "Toxicity in LmnaH222P/H222P mouse model of cardiomyopathy assessed as serum alanine aminotransferase activity at 3 mg/kg/day, po administered 6 days per week via gavage starting from 14 weeks of age up to 20 weeks of age (reference value: 56 +/- 10.55 U/L)", "type": "organism-based, Heart", "conditions": "in vivo"}, "Mus musculus [12]": {"tested_on": "Mus musculus", "assay": "Toxicity in LmnaH222P/H222P mouse model of cardiomyopathy assessed as ratio of blood urea nitrogen to serum creatinine at 3 mg/kg/day, po administered 6 days per week via gavage starting from 14 weeks of age up to 20 weeks of age (reference value: 20.14 +/- 1.25)", "type": "organism-based, Heart", "conditions": "in vivo"}, "[13]": {"molecular_target": "Dual specificity mitogen-activated protein kinase kinase; MEK1/2 (Homo sapiens, UniProt P36507+Q02750)", "assay": "Inhibition of MEK1/2 in human HT-29 cells assessed as reduction in cell proliferation after 72 hrs by CellTiter-Glo assay", "type": "cell-based", "procedure,_shortened": "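HT-29 cells were plated at 2,000/well in DMEM or RPMI with 10% FBS and left overnight at 37°C, 5% CO2. Medium was replaced with compound at 3-fold dilutions from 3.3 µM to 4.5 nM. After 72 h, viability was read by CellTiter-Glo luminescence and IC50 calculated.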"}, "Mus musculus [14]": {"tested_on": "Mus musculus", "assay": "Toxicity in LmnaH222P/H222P mouse model of cardiomyopathy assessed as serum creatinine level at 6 mg/kg/day, po administered 6 days per week via gavage starting from 14 weeks of age up to 20 weeks of age (reference value: 0.45 +/- 0.01 mg/dl)", "type": "organism-based, Heart", "conditions": "in vivo"}, "Mus musculus [15]": {"tested_on": "Mus musculus", "assay": "Protective activity in LmnaH222P/H222P mouse model of cardiomyopathy assessed as mean survival days at 3 mg/kg, po administered 6 days per week via gavage starting from 10 weeks of age continued up to mouse death (reference value: 202 day)", "type": "functional, Heart"}, "Mus musculus [16]": {"tested_on": "Mus musculus", "assay": "Toxicity in LmnaH222P/H222P mouse model of cardiomyopathy assessed as serum amylase activity at 3 mg/kg/day, po administered 6 days per week via gavage starting from 14 weeks of age up to 20 weeks of age (reference value: 1102 +/- 53.63 U/L)", "type": "organism-based, Heart", "conditions": "in vivo"}, "Mus musculus [17]": {"tested_on": "Mus musculus", "assay": "Nephrotoxicity in LmnaH222P/H222P mouse model of cardiomyopathy assessed as interstitial nephritis at 3 to 6 mg/kg/day, po administered 6 days per week via gavage starting from 14 weeks of age up to 20 weeks of age by hematoxylin and eosin staining based assay", "type": "toxicity, organism-based", "conditions": "in vivo", "procedure,_shortened": "as §1"}, "Mus musculus [18]": {"tested_on": "Mus musculus", "assay": "Nephrotoxicity in LmnaH222P/H222P mouse model of cardiomyopathy assessed as glomeruli abnormalities at 3 to 6 mg/kg/day, po administered 6 days per week via gavage starting from 14 weeks of age up to 20 weeks of age by hematoxylin and eosin staining based assay", "type": "toxicity, organism-based", "conditions": "in vivo", "procedure,_shortened": "as §1"}, "Mus musculus [19]": {"tested_on": "Mus musculus", "assay": "Toxicity in LmnaH222P/H222P mouse model of cardiomyopathy assessed as serum alkaline phosphatase activity at 6 mg/kg/day, po administered 6 days per week via gavage starting from 14 weeks of age up to 20 weeks of age (reference value: 91.5 +/- 6.99 U/L)", "type": "organism-based, Heart", "conditions": "in vivo"}, "[20]": {"assay": "Effect on body mass in LmnaH222P/H222P mouse model of cardiomyopathy at 3 mg/kg/day, po administered 6 days per week via gavage starting from 14 weeks of age up to 20 weeks of age (reference value: 23.19 +/- 0.43)", "type": "ADME, organism-based, Heart", "conditions": "in vivo"}, "Mus musculus [21]": {"tested_on": "Mus musculus", "assay": "Hepatotoxicity in LmnaH222P/H222P mouse model of cardiomyopathy assessed as cholestasis at 3 to 6 mg/kg/day, po administered 6 days per week via gavage starting from 14 weeks of age up to 20 weeks of age by hematoxylin and eosin staining based assay", "type": "toxicity, organism-based", "conditions": "in vivo", "procedure,_shortened": "as §1"}, "Mus musculus [22]": {"tested_on": "Mus musculus", "assay": "Toxicity in LmnaH222P/H222P mouse model of cardiomyopathy assessed as blood urea nitrogen level at 6 mg/kg/day, po administered 6 days per week via gavage starting from 14 weeks of age up to 20 weeks of age (reference value: 17.98 +/- 0.94 mg/dl)", "type": "organism-based, Heart", "conditions": "in vivo"}, "[23]": {"assay": "Effect on body mass in LmnaH222P/H222P mouse model of cardiomyopathy at 6 mg/kg/day, po administered 6 days per week via gavage starting from 14 weeks of age up to 20 weeks of age (reference value: 23.19 +/- 0.43)", "type": "ADME, organism-based, Heart", "conditions": "in vivo"}, "Mus musculus [24]": {"tested_on": "Mus musculus", "assay": "Toxicity in LmnaH222P/H222P mouse model of cardiomyopathy assessed as serum amylase activity at 6 mg/kg/day, po administered 6 days per week via gavage starting from 14 weeks of age up to 20 weeks of age (reference value: 1102 +/- 53.63 U/L)", "type": "organism-based, Heart", "conditions": "in vivo"}, "Mus musculus [25]": {"tested_on": "Mus musculus", "assay": "Toxicity in LmnaH222P/H222P mouse model of cardiomyopathy assessed as ratio of blood urea nitrogen to serum creatinine at 6 mg/kg/day, po administered 6 days per week via gavage starting from 14 weeks of age up to 20 weeks of age (reference value: 20.14 +/- 1.25)", "type": "organism-based, Heart", "conditions": "in vivo"}},
  "data": [
    {"smiles": "O=S1(=O)Nc2c(cc(F)c(F)c2Nc2ccc(I)cc2F)OCC(O)C(O)CC12CC2", "note": "(single isomer, unassigned; form 1)", "values": [
      {"measurement": "Activity", "setting": "Mus musculus [1]", "result": "Non-Toxic"},
      {"measurement": "Activity", "setting": "Mus musculus [2]", "result": 18.04, "unit": "mg/dL"},
      {"measurement": "Activity", "setting": "Mus musculus [3]", "result": 0.37, "unit": "mg/L"},
      {"measurement": "Activity", "setting": "Mus musculus [4]", "result": 0.46, "unit": "mg/dL"},
      {"measurement": "MSD", "setting": "Mus musculus [5]", "result": 225, "unit": "days"},
      {"measurement": "Activity", "setting": "Mus musculus [6]", "result": 0.32, "unit": "mg/L"},
      {"measurement": "Activity", "setting": "Mus musculus [7]", "result": "Non-Toxic"},
      {"measurement": "Activity", "setting": "Mus musculus [8]", "result": 104.5, "unit": "U/L"},
      {"measurement": "Activity", "setting": "Mus musculus [9]", "result": 69.6, "unit": "U/L"},
      {"measurement": "Activity", "setting": "Mus musculus [10]", "result": "Non-Toxic"},
      {"measurement": "Activity", "setting": "Mus musculus [11]", "result": 69.6, "unit": "U/L"},
      {"measurement": "Ratio", "setting": "Mus musculus [12]", "result": 19.66},
      {"measurement": "IC50", "setting": "[13]", "result": 0.016, "unit": "µM"},
      {"measurement": "Activity", "setting": "Mus musculus [14]", "result": 0.46, "unit": "mg/dL"},
      {"measurement": "MSD", "setting": "Mus musculus [15]", "result": 225, "unit": "days"},
      {"measurement": "Activity", "setting": "Mus musculus [16]", "result": 1372, "unit": "U/L"},
      {"measurement": "Activity", "setting": "Mus musculus [17]", "result": "Non-Toxic"},
      {"measurement": "Activity", "setting": "Mus musculus [18]", "result": "Non-Toxic"},
      {"measurement": "Activity", "setting": "Mus musculus [19]", "result": 113, "unit": "U/L"},
      {"measurement": "Activity", "setting": "[20]", "result": 24.06},
      {"measurement": "Activity", "setting": "Mus musculus [21]", "result": "Non-Toxic"},
      {"measurement": "Activity", "setting": "Mus musculus [22]", "result": 19.12, "unit": "mg/dL"},
      {"measurement": "Activity", "setting": "[23]", "result": 22.93},
      {"measurement": "Activity", "setting": "Mus musculus [24]", "result": 1086, "unit": "U/L"},
      {"measurement": "Ratio", "setting": "Mus musculus [25]", "result": 20.77}
    ]}
  ]
}
